Results from the M2OR odorant receptor database.

Assays:
Details in all cases: stereoisomer not certain
[1] = target: OR4C16 (Homo sapiens) (UniProt Q8NGL9)
Summary of the method: (§1)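 Transient luciferase assays in mammalian cell lines were common, though methods varied by source. The values come from published papers and their supplementary material, with extra details from the original authors when needed. Responsive refers to a measured signal the original authors judged statistically different from baseline, and non-responsive (inactive) to the remainder.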

[2] = test system: OR4C3
OR4C3, sequence (as listed by the source): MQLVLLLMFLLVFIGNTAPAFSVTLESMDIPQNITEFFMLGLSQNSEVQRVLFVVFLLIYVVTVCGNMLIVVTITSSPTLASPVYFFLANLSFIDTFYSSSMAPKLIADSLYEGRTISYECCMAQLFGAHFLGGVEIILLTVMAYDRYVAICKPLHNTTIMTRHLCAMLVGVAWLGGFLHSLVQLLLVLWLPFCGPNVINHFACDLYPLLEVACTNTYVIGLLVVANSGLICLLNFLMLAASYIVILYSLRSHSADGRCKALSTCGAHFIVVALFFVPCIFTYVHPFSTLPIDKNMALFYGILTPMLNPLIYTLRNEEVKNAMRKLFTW
Summary of the method: as §1

[3] = target: OR4C45 (Homo sapiens) (UniProt A6NMZ5)
Summary of the method: as §1
Target sequence in this assay (A6NMZ5 whole entry): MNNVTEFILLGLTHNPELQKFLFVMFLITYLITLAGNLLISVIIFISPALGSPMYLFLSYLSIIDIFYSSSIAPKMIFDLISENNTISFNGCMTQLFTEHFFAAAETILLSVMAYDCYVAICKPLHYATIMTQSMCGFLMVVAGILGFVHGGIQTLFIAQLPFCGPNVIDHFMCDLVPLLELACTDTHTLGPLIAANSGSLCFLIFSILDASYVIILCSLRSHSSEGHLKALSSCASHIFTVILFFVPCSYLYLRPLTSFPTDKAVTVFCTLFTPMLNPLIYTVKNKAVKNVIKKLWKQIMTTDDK

[4] = target: OR4C46 (Homo sapiens) (UniProt A6NHA9)
OR4C46 (Homo sapiens), sequence (A6NHA9 whole entry): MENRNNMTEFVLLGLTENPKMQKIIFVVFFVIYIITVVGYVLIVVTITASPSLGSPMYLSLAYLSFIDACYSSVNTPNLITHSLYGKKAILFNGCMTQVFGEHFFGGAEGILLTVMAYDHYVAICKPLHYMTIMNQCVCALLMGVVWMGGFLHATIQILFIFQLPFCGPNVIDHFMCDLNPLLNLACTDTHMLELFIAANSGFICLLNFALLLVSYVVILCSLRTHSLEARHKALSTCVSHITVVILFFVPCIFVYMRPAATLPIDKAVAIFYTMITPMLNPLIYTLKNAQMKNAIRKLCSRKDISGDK
Summary of the method: as §1

[5] = target: OR4C5 (Homo sapiens) (UniProt Q8NGB2)
OR4C5 (Homo sapiens), sequence (Q8NGB2 whole entry): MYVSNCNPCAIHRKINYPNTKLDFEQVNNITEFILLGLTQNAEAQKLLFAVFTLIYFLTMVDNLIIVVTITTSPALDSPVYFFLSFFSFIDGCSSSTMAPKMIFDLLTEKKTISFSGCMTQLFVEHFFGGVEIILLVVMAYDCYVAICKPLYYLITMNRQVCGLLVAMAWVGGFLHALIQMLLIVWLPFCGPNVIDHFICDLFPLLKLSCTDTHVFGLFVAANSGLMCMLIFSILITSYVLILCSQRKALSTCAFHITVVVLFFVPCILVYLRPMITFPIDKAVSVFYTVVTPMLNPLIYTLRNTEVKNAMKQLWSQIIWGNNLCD
Summary of the method: as §1

[6] = target: OR4C6 (Homo sapiens) (UniProt Q8NH72)
OR4C6 (Homo sapiens), sequence (Q8NH72 whole entry): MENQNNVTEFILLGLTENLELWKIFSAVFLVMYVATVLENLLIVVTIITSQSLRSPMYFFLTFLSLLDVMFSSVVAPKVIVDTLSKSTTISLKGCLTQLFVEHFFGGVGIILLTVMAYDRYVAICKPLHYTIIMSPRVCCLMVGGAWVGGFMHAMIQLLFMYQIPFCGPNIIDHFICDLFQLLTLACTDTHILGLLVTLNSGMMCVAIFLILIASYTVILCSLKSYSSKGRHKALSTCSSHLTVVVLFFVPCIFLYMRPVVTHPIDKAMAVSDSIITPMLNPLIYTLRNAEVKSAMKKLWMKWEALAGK
Summary of the method: as §1

[7] = test system: OR4CB P8T
OR4CB P8T, sequence (as listed by the source): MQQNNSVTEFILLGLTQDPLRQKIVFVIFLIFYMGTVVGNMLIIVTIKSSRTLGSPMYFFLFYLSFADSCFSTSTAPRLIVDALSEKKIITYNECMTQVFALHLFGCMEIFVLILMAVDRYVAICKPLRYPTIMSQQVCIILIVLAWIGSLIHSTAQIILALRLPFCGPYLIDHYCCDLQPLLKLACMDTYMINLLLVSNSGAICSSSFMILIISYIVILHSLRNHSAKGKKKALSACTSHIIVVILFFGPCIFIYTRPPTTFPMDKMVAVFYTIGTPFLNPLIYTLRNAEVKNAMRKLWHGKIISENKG
Summary of the method: as §1

[8] = test system: OR4CC
OR4CC, sequence (as listed by the source): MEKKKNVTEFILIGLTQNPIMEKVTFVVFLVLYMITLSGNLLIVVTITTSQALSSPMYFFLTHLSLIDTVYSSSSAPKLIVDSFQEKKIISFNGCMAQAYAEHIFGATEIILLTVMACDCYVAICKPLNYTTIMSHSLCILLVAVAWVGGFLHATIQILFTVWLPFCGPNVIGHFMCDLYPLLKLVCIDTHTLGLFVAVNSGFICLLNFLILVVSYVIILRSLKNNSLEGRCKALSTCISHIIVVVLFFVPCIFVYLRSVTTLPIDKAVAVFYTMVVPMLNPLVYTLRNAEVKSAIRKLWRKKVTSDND
Summary of the method: as §1

[9] = target: OR4C3 (Homo sapiens) (UniProt Q8NH37)
OR4C3 (Homo sapiens), sequence (Q8NH37 whole entry): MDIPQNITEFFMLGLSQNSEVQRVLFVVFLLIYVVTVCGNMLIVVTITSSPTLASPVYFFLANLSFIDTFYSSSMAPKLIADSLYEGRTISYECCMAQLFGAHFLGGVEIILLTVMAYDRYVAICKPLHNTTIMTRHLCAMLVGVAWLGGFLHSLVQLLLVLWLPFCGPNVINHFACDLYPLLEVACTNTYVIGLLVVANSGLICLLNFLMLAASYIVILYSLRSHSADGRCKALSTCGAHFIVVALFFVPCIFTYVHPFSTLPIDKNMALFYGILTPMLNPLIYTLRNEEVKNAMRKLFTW
Summary of the method: as §1

[10] = target: OR4C45 (Homo sapiens) (UniProt A6NMZ5); remark: listed apart in the source
Summary of the method: as §1
Target sequence in this assay (A6NMZ5 as listed by the source): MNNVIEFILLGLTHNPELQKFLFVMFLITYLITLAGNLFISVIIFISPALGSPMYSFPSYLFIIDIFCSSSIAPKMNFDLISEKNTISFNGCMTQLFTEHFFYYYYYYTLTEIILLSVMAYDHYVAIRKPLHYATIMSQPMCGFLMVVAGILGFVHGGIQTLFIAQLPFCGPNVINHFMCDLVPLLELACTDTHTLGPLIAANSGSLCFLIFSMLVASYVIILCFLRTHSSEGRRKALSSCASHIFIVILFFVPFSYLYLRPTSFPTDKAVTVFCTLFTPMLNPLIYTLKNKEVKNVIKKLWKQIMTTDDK

Measured: odorant receptor agonist call;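 note: active if original authors judged signal statistically different from baseline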

OR4C16 (Homo sapiens), sequence (Q8NGL9 whole entry): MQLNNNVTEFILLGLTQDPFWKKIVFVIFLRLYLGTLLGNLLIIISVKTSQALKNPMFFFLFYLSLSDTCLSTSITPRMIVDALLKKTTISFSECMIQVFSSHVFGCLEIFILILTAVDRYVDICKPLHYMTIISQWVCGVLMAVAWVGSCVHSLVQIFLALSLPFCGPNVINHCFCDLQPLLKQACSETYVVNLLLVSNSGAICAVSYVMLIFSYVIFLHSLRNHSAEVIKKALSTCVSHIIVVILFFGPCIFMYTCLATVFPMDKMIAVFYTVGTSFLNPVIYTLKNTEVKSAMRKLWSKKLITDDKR

C=CCOC(=O)Cc1ccccc1
not listed: [9] | [10]
inactive: all other assays above

Cc1c([N+](=O)[O-])c(C)c([N+](=O)[O-])c(C(C)(C)C)c1[N+](=O)[O-]
inactive: [1] | [9] | [10] | [4] | [5] | [6]
